Experimental data taken from ChEMBL document CHEMBL3864121, “Development of ebsulfur analogues as potent antibacterials against methicillin-resistant Staphylococcus aureus” (Bioorg Med Chem, 2016).
Converted amounts (≈) assume the structure as drawn. The source made the active and inactive calls. No cut-off for these calls is given here.

What was measured:
Assay type in all cases: functional
Staphylococcus aureus [1] = assay: Antibacterial activity against methicillin-resistant Staphylococcus aureus G6 measured after overnight incubation by broth double-dilution method
Outline: (§1)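 MIC by broth double-dilution in liquid Mueller-Hinton medium. Values are reported in µg/mL.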

Staphylococcus aureus [2] = assay: Antibacterial activity against methicillin-resistant Staphylococcus aureus USA300 measured after overnight incubation by broth double-dilution method; outline: as §1
Enterococcus = assay: Antibacterial activity against Vancomycin-resistant Enterococcus measured after overnight incubation by broth double-dilution method; outline: as §1
Staphylococcus aureus [3] = assay: Antibacterial activity against methicillin-resistant Staphylococcus aureus C16 measured after overnight incubation by broth double-dilution method; outline: as §1
Enterococcus faecalis [4] = assay: Antibacterial activity against Enterococcus faecalis ATCC 29212 measured after overnight incubation by broth double-dilution method
Outline: (§2)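 MIC by broth double-dilution in Mueller-Hinton medium. Re-testing at the time-kill inoculum used 1×10^6 CFU/mL.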

Staphylococcus aureus [5] = assay: Antibacterial activity against methicillin-resistant Staphylococcus aureus C7 measured after overnight incubation by broth double-dilution method; outline: as §1
Staphylococcus aureus [6] = assay: Antibacterial activity against methicillin-resistant Staphylococcus aureus 2 measured after overnight incubation by broth double-dilution method; outline: as §1
Staphylococcus aureus [7] = assay: Antibacterial activity against methicillin-resistant Staphylococcus aureus C1 measured after overnight incubation by broth double-dilution method; outline: as §1
Staphylococcus aureus [8] = assay: Antibacterial activity against methicillin-resistant Staphylococcus aureus USA100 measured after overnight incubation by broth double-dilution method; outline: as §1
Staphylococcus aureus [9] = assay: Antibacterial activity against methicillin-resistant Staphylococcus aureus C19 measured after overnight incubation by broth double-dilution method; outline: as §1
Staphylococcus aureus [10] = assay: Antibacterial activity against methicillin-resistant Staphylococcus aureus G14 measured after overnight incubation by broth double-dilution method; outline: as §1
Staphylococcus aureus [11] = assay: Antibacterial activity against methicillin-resistant Staphylococcus aureus NRS51 measured after overnight incubation by broth double-dilution method; outline: as §1
Staphylococcus aureus [12] = assay: Antibacterial activity against methicillin-sensitive Staphylococcus aureus ATCC 6538 measured after overnight incubation by broth double-dilution method; outline: as §1
Staphylococcus aureus [13] = assay: Antibacterial activity against methicillin-resistant Staphylococcus aureus S14 measured after overnight incubation by broth double-dilution method; outline: as §1
Staphylococcus aureus [14] = assay: Antibacterial activity against methicillin-resistant Staphylococcus aureus S17 measured after overnight incubation by broth double-dilution method; outline: as §1
Staphylococcus aureus [15] = assay: Antibacterial activity against methicillin-resistant Staphylococcus aureus ATCC 33591 measured after overnight incubation by broth double-dilution method; outline: as §1
Staphylococcus aureus [16] = assay: Antibacterial activity against methicillin-resistant Staphylococcus aureus NRS4 measured after overnight incubation by broth double-dilution method; outline: as §1
Staphylococcus aureus [17] = assay: Antibacterial activity against methicillin-resistant Staphylococcus aureus NRS77 measured after overnight incubation by broth double-dilution method; outline: as §1
Enterococcus faecium = assay: Antibacterial activity against Enterococcus faecium BM4105-RF measured after overnight incubation by broth double-dilution method; outline: as §1
Enterococcus faecalis [18] = assay: Antibacterial activity against Enterococcus faecalis ATCC 49533 measured after overnight incubation by broth double-dilution method; outline: as §2
Staphylococcus aureus [19] = assay: Antibacterial activity against methicillin-resistant Staphylococcus aureus C14 measured after overnight incubation by broth double-dilution method; outline: as §1
Staphylococcus aureus [20] = assay: Antibacterial activity against methicillin-resistant Staphylococcus aureus S22 using 1 10^6CFU/ml measured after overnight incubation by broth double-dilution method
Staphylococcus aureus [21] = assay: Antibacterial activity against methicillin-resistant Staphylococcus aureus S24 measured after overnight incubation by broth double-dilution method; outline: as §1
Staphylococcus aureus [22] = assay: Antibacterial activity against methicillin-resistant Staphylococcus aureus 1 measured after overnight incubation by broth double-dilution method; outline: as §1
Staphylococcus aureus [23] = assay: Antibacterial activity against methicillin-resistant Staphylococcus aureus USA600 measured after overnight incubation by broth double-dilution method; outline: as §1
Staphylococcus aureus [24] = assay: Antibacterial activity against methicillin-resistant Staphylococcus aureus S22 measured after overnight incubation by broth double-dilution method; outline: as §1
[25] = test system: Mycolicibacterium smegmatis; assay: Antibacterial activity against Mycobacterium smegmatis MC2-155 measured after overnight incubation by broth double-dilution method; settings: str. MC2 155; outline: as §1
Staphylococcus aureus [26] = assay: Antibacterial activity against methicillin-sensitive Staphylococcus aureus ATCC 29213 measured after overnight incubation by broth double-dilution method; outline: as §1
Listeria monocytogenes = assay: Antibacterial activity against Listeria monocytogenes ATCC 19115 measured after overnight incubation by broth double-dilution method; outline: as §2
Staphylococcus aureus [27] = assay: Antibacterial activity against methicillin-resistant Staphylococcus aureus G12 measured after overnight incubation by broth double-dilution method; outline: as §1
Staphylococcus aureus [28] = assay: Antibacterial activity against methicillin-resistant Staphylococcus aureus C2 measured after overnight incubation by broth double-dilution method; outline: as §1
[29] = test system: Staphylococcus epidermidis; assay: Antibacterial activity against Staphylococcus epidermidis ATCC 35984 measured after overnight incubation by broth double-dilution method; settings: RP62A; outline: as §2
Staphylococcus aureus [30] = assay: Antibacterial activity against methicillin-sensitive Staphylococcus aureus ATCC 25923 measured after overnight incubation by broth double-dilution method; outline: as §1
Staphylococcus aureus [31] = assay: Antibacterial activity against methicillin-resistant Staphylococcus aureus BRS3 measured after overnight incubation by broth double-dilution method; outline: as §1
Staphylococcus aureus [32] = assay: Antibacterial activity against methicillin-resistant Staphylococcus aureus USA200 measured after overnight incubation by broth double-dilution method; outline: as §1
Staphylococcus aureus [33] = assay: Antibacterial activity against methicillin-resistant Staphylococcus aureus G1 measured after overnight incubation by broth double-dilution method; outline: as §1

SMILES | MIC (Staphylococcus aureus [1]) [µg/mL] | MIC (Staphylococcus aureus [2]) [µg/mL] | MIC (Enterococcus) [µg/mL] | MIC (Staphylococcus aureus [3]) [µg/mL] | MIC (Enterococcus faecalis [4]) [µg/mL] | MIC (Staphylococcus aureus [5]) [µg/mL] | MIC (Staphylococcus aureus [6]) [µg/mL] | MIC (Staphylococcus aureus [7]) [µg/mL] | MIC (Staphylococcus aureus [8]) [µg/mL] | MIC (Staphylococcus aureus [9]) [µg/mL] | MIC (Staphylococcus aureus [10]) [µg/mL] | MIC (Staphylococcus aureus [11]) [µg/mL] | MIC (Staphylococcus aureus [12]) [µg/mL] | MIC (Staphylococcus aureus [13]) [µg/mL] | MIC (Staphylococcus aureus [14]) [µg/mL] | MIC (Staphylococcus aureus [15]) [µg/mL] | MIC (Staphylococcus aureus [16]) [µg/mL] | MIC (Staphylococcus aureus [17]) [µg/mL] | MIC (Enterococcus faecium) [µg/mL] | MIC (Enterococcus faecalis [18]) [µg/mL] | also measured
CCCCCn1sc2ccccc2c1=O | 2 (≈ 9.04 µM) | 3.9 (≈ 17.6 µM) | 1 (≈ 4.52 µM) | 7.8 (≈ 35.2 µM) | 7.8 (≈ 35.2 µM) | 2 (≈ 9.04 µM) | 2 (≈ 9.04 µM) | 2 (≈ 9.04 µM) | 3.9 (≈ 17.6 µM) | 1 (≈ 4.52 µM) | 2 (≈ 9.04 µM) | 3.9 (≈ 17.6 µM) | 7.8 (≈ 35.2 µM) | ≤ 0.25 | 2 (≈ 9.04 µM) | 1 (≈ 4.52 µM) | 2 (≈ 9.04 µM) | 2 (≈ 9.04 µM) | 15.6 (≈ 70.5 µM) | > 125 | MIC (Staphylococcus aureus [19]): 3.9 µg/mL (≈ 17.6 µM); Activity (Staphylococcus aureus [20]): Active; MIC (Staphylococcus aureus [21]): 3.9 µg/mL (≈ 17.6 µM); MIC (Staphylococcus aureus [22]): 0.5 µg/mL (≈ 2.26 µM); MIC (Staphylococcus aureus [23]): 3.9 µg/mL (≈ 17.6 µM); MIC (Staphylococcus aureus [24]): 3.9 µg/mL (≈ 17.6 µM); MIC [25]: 2 µg/mL (≈ 9.04 µM); MIC (Staphylococcus aureus [26]): 3.9 µg/mL (≈ 17.6 µM); MIC (Listeria monocytogenes): 3.9 µg/mL (≈ 17.6 µM); MIC (Staphylococcus aureus [27]): 2 µg/mL (≈ 9.04 µM); MIC (Staphylococcus aureus [28]): 2 µg/mL (≈ 9.04 µM); MIC [29]: 3.9 µg/mL (≈ 17.6 µM); MIC (Staphylococcus aureus [30]): 3.9 µg/mL (≈ 17.6 µM); MIC (Staphylococcus aureus [31]): 3.9 µg/mL (≈ 17.6 µM); MIC (Staphylococcus aureus [32]): 3.9 µg/mL (≈ 17.6 µM); MIC (Staphylococcus aureus [33]): 0.5 µg/mL (≈ 2.26 µM)
O=c1c2ccccc2sn1C1CCCCCC1 | 2 (≈ 8.09 µM) | 15.6 (≈ 63.1 µM) | 2 (≈ 8.09 µM) | 3.9 (≈ 15.8 µM) | > 125 | 3.9 (≈ 15.8 µM) | 3.9 (≈ 15.8 µM) | 2 (≈ 8.09 µM) | 3.9 (≈ 15.8 µM) | 1 (≈ 4.04 µM) | 3.9 (≈ 15.8 µM) | 3.9 (≈ 15.8 µM) | 7.8 (≈ 31.5 µM) | 0.5 (≈ 2.02 µM) | 1 (≈ 4.04 µM) | 1 (≈ 4.04 µM) | 2 (≈ 8.09 µM) | 2 (≈ 8.09 µM) | 7.8 (≈ 31.5 µM) | > 125 | MIC (Staphylococcus aureus [19]): 2 µg/mL (≈ 8.09 µM); MIC (Staphylococcus aureus [21]): 3.9 µg/mL (≈ 15.8 µM); MIC (Staphylococcus aureus [22]): 2 µg/mL (≈ 8.09 µM); MIC (Staphylococcus aureus [23]): 7.8 µg/mL (≈ 31.5 µM); MIC (Staphylococcus aureus [24]): 3.9 µg/mL (≈ 15.8 µM); MIC [25]: 7.8 µg/mL (≈ 31.5 µM); MIC (Staphylococcus aureus [26]): 3.9 µg/mL (≈ 15.8 µM); MIC (Listeria monocytogenes): 3.9 µg/mL (≈ 15.8 µM); MIC (Staphylococcus aureus [27]): 2 µg/mL (≈ 8.09 µM); MIC (Staphylococcus aureus [28]): 2 µg/mL (≈ 8.09 µM); MIC [29]: 2 µg/mL (≈ 8.09 µM); MIC (Staphylococcus aureus [30]): 3.9 µg/mL (≈ 15.8 µM); MIC (Staphylococcus aureus [31]): 2 µg/mL (≈ 8.09 µM); MIC (Staphylococcus aureus [32]): 7.8 µg/mL (≈ 31.5 µM); MIC (Staphylococcus aureus [33]): 0.5 µg/mL (≈ 2.02 µM)
O=c1c2ccccc2sn1C1CCCCCCC1 | 2 (≈ 7.65 µM) | 7.8 (≈ 29.8 µM) | 1 (≈ 3.83 µM) | 3.9 (≈ 14.9 µM) | 15.6 (≈ 59.7 µM) | 3.9 (≈ 14.9 µM) | 3.9 (≈ 14.9 µM) | 3.9 (≈ 14.9 µM) | 7.8 (≈ 29.8 µM) | 2 (≈ 7.65 µM) | 3.9 (≈ 14.9 µM) | 2 (≈ 7.65 µM) | 2 (≈ 7.65 µM) | 1 (≈ 3.83 µM) | 2 (≈ 7.65 µM) | > 125 | 0.5 (≈ 1.91 µM) | 2 (≈ 7.65 µM) | 15.6 (≈ 59.7 µM) | 15.6 (≈ 59.7 µM) | MIC (Staphylococcus aureus [19]): 2 µg/mL (≈ 7.65 µM); MIC (Staphylococcus aureus [21]): 3.9 µg/mL (≈ 14.9 µM); MIC (Staphylococcus aureus [22]): 3.9 µg/mL (≈ 14.9 µM); MIC (Staphylococcus aureus [23]): 7.8 µg/mL (≈ 29.8 µM); MIC (Staphylococcus aureus [24]): 7.8 µg/mL (≈ 29.8 µM); MIC [25]: 3.9 µg/mL (≈ 14.9 µM); MIC (Staphylococcus aureus [26]): 2 µg/mL (≈ 7.65 µM); MIC (Listeria monocytogenes): > 125 µg/mL; MIC (Staphylococcus aureus [27]): 2 µg/mL (≈ 7.65 µM); MIC (Staphylococcus aureus [28]): 3.9 µg/mL (≈ 14.9 µM); MIC [29]: 3.9 µg/mL (≈ 14.9 µM); MIC (Staphylococcus aureus [30]): > 125 µg/mL; MIC (Staphylococcus aureus [31]): 3.9 µg/mL (≈ 14.9 µM); MIC (Staphylococcus aureus [32]): 7.8 µg/mL (≈ 29.8 µM); MIC (Staphylococcus aureus [33]): 1 µg/mL (≈ 3.83 µM)
O=c1c2ccccc2sn1-c1cccc(Br)c1 | 3.9 (≈ 12.7 µM) | 3.9 (≈ 12.7 µM) | 7.8 (≈ 25.5 µM) | 3.9 (≈ 12.7 µM) | 15.6 (≈ 50.9 µM) | 3.9 (≈ 12.7 µM) | 3.9 (≈ 12.7 µM) | 3.9 (≈ 12.7 µM) | 3.9 (≈ 12.7 µM) | 3.9 (≈ 12.7 µM) | 7.8 (≈ 25.5 µM) | 3.9 (≈ 12.7 µM) | 7.8 (≈ 25.5 µM) | 0.5 (≈ 1.63 µM) | 3.9 (≈ 12.7 µM) | 2 (≈ 6.53 µM) | 7.8 (≈ 25.5 µM) | 3.9 (≈ 12.7 µM) | 15.6 (≈ 50.9 µM) | > 125 | MIC (Staphylococcus aureus [19]): 7.8 µg/mL (≈ 25.5 µM); Activity (Staphylococcus aureus [20]): Active; MIC (Staphylococcus aureus [21]): 3.9 µg/mL (≈ 12.7 µM); MIC (Staphylococcus aureus [22]): 7.8 µg/mL (≈ 25.5 µM); MIC (Staphylococcus aureus [23]): 7.8 µg/mL (≈ 25.5 µM); MIC (Staphylococcus aureus [24]): > 125 µg/mL; MIC [25]: 3.9 µg/mL (≈ 12.7 µM); MIC (Staphylococcus aureus [26]): 3.9 µg/mL (≈ 12.7 µM); MIC (Listeria monocytogenes): 3.9 µg/mL (≈ 12.7 µM); MIC (Staphylococcus aureus [27]): 7.8 µg/mL (≈ 25.5 µM); MIC (Staphylococcus aureus [28]): 3.9 µg/mL (≈ 12.7 µM); MIC [29]: 3.9 µg/mL (≈ 12.7 µM); MIC (Staphylococcus aureus [30]): 7.8 µg/mL (≈ 25.5 µM); MIC (Staphylococcus aureus [31]): 7.8 µg/mL (≈ 25.5 µM); MIC (Staphylococcus aureus [32]): 7.8 µg/mL (≈ 25.5 µM); MIC (Staphylococcus aureus [33]): 3.9 µg/mL (≈ 12.7 µM)
